Experiments:
Type in all cases: functional
[1] = system: Brassica rapa subsp. oleifera; assay: Herbicidal activity against Brassica rapa subsp. oleifera assessed as inhibition in green house at 1500 g/ha pre-emergence treatment measured after 15 days; settings: 360 h
Method in brief: (§1)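 Greenhouse pot test. Two replicates per treatment. Control was the same amount of water, N,N-dimethylformamide and Tween 20. Fresh weights were taken 15 days after treatment, and percentage inhibition was calculated relative to controls.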

[2] = system: Echinochloa crus-galli; assay: Herbicidal activity against Echinochloa crus-galli (barnyard grass) assessed as inhibition of seedling growth at 100 ug/ml at 28 +/- 1 degC measured after 65 hr by cup test
[3] = system: Echinochloa crus-galli; assay: Herbicidal activity against Echinochloa crus-galli (barnyard grass) assessed as inhibition of seedling growth at 10 ug/ml at 28 +/- 1 degC measured after 65 hr by cup test
[4] = system: Brassica rapa subsp. oleifera; assay: Herbicidal activity against Brassica rapa subsp. oleifera assessed as inhibition of root growth at 100 ug/ml at 28 +/- 1 degC measured after 65 hr by root test
Method in brief: (§2)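 Rape seeds were presoaked 4 h in distilled water. About 15 seeds were placed per 6-cm Petri plate on filter paper pre-wetted with 2 mL inhibitor solution. Plates germinated in the dark for 65 h at 28 ± 1 °C. Root length of 10 roots per plate was measured and averaged. Result expressed as percentage inhibition.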

[5] = system: Brassica rapa subsp. oleifera; assay: Herbicidal activity against Brassica rapa subsp. oleifera assessed as inhibition of root growth at 10 ug/ml at 28 +/- 1 degC measured after 65 hr by root test; method in brief: as §2
[6] = system: Digitaria sanguinalis; assay: Herbicidal activity against Digitaria sanguinalis (hairy crabgrass) assessed as inhibition in green house at 375 g/ha pre-emergence treatment measured after 15 days; settings: 360 h; method in brief: as §1
[7] = system: Digitaria sanguinalis; assay: Herbicidal activity against Digitaria sanguinalis (hairy crabgrass) assessed as inhibition in green house at 750 g/ha pre-emergence treatment measured after 15 days; settings: 360 h; method in brief: as §1
[8] = system: Echinochloa crus-galli; assay: Herbicidal activity against Echinochloa crus-galli (barnyard grass) assessed as inhibition in green house at 375 g/ha pre-emergence treatment measured after 15 days; settings: 360 h; method in brief: as §1
[9] = system: Echinochloa crus-galli; assay: Herbicidal activity against Echinochloa crus-galli (barnyard grass) assessed as inhibition in green house at 750 g/ha pre-emergence treatment measured after 15 days; settings: 360 h; method in brief: as §1
[10] = system: Echinochloa crus-galli; assay: Herbicidal activity against Echinochloa crus-galli (barnyard grass) assessed as inhibition in green house at 1500 g/ha post-emergence treatment measured after 15 days; settings: 360 h; method in brief: as §1
[11] = system: Echinochloa crus-galli; assay: Herbicidal activity against Echinochloa crus-galli (barnyard grass) assessed as inhibition in green house at 1500 g/ha pre-emergence treatment measured after 15 days; settings: 360 h; method in brief: as §1
[12] = system: Amaranthus retroflexus; assay: Herbicidal activity against Amaranthus retroflexus assessed as inhibition in green house at 1500 g/ha pre-emergence treatment measured after 15 days; settings: 360 h; method in brief: as §1
[13] = system: Amaranthus retroflexus; assay: Herbicidal activity against Amaranthus retroflexus assessed as inhibition in green house at 1500 g/ha post-emergence treatment measured after 15 days; settings: 360 h; method in brief: as §1
[14] = system: Brassica rapa subsp. oleifera; assay: Herbicidal activity against Brassica rapa subsp. oleifera assessed as inhibition in green house at 1500 g/ha post-emergence treatment measured after 15 days; settings: 360 h; method in brief: as §1
[15] = system: Digitaria sanguinalis; assay: Herbicidal activity against Digitaria sanguinalis (hairy crabgrass) assessed as inhibition in green house at 1500 g/ha post-emergence treatment measured after 15 days; settings: 360 h; method in brief: as §1
[16] = system: Digitaria sanguinalis; assay: Herbicidal activity against Digitaria sanguinalis (hairy crabgrass) assessed as inhibition in green house at 1500 g/ha pre-emergence treatment measured after 15 days; settings: 360 h; method in brief: as §1

| SMILES | inhibition at 1500 g/ha [1] | inhibition at 100 µg/mL [2] | inhibition at 10 µg/mL [3] | inhibition at 100 µg/mL [4] | inhibition at 10 µg/mL [5] | inhibition at 375 g/ha [6] | inhibition at 750 g/ha [7] | inhibition at 375 g/ha [8] | inhibition at 750 g/ha [9] | inhibition at 1500 g/ha [10] | inhibition at 1500 g/ha [11] | inhibition at 1500 g/ha [12] | inhibition at 1500 g/ha [13] | inhibition at 1500 g/ha [14] | inhibition at 1500 g/ha [15] | inhibition at 1500 g/ha [16] |
| --- | --- | --- | --- | --- | --- | --- | --- | --- | --- | --- | --- | --- | --- | --- | --- | --- |
| COc1ccc(/C(O)=C2\C(=O)CN(C(C)C)C2=O)cc1 | 0% | 80% | 80% | 71% | 12% | 38% | 54% | 20% | 92% | 75% | 98% | 11% | 0% | 6% | – | – |
| Cc1ccccc1/C(O)=C1\C(=O)CN(C(C)C)C1=O | 0% | 77% | 77% | 62% | 15% | 30% | 66% | 43% | 68% | 76% | 84% | 50% | 0% | 44% | – | – |
| Cc1ccc(/C(O)=C2\C(=O)CN(C(C)C)C2=O)cc1 | 24% | 78% | 77% | 86% | 8% | – | 0% | – | 22% | 67% | 77% | 11% | 0% | 20% | – | – |
| COc1ccc(/C(O)=C2\C(=O)CN(C(C)(C)C)C2=O)cc1 | 21% | 80% | 79% | 78% | 5% | 8% | 58% | 0% | 73% | 66% | 93% | 23% | 0% | 0% | – | – |
| Cc1ccc(/C(O)=C2\C(=O)CN(C(C)(C)C)C2=O)cc1 | – | 48% | 36% | 88% | 14% | – | – | – | – | – | – | – | – | – | – | – |
| COc1ccccc1/C(O)=C1\C(=O)CN(C(C)C)C1=O | 0% | 78% | 77% | 59% | 3% | – | – | – | – | 87% | 93% | 16% | 0% | 21% | – | – |
| Cc1ccc(/C(O)=C2\C(=O)CN(C(C)C)C2=O)c(C)c1 | 20% | 76% | 74% | 54% | 10% | – | – | – | – | 66% | 71% | 13% | 0% | 16% | – | – |
| CC(C)N1CC(=O)/C(=C(/O)c2ccc(C(C)(C)C)cc2)C1=O | – | 44% | 28% | 85% | 0% | – | – | – | – | – | – | – | – | – | – | – |
| CCCCCc1ccc(/C(O)=C2\C(=O)CN(C(C)C)C2=O)cc1 | – | 12% | 5.7% | 29% | 14% | – | – | – | – | – | – | – | – | – | – | – |
| CCCc1ccc(/C(O)=C2\C(=O)CN(C(C)C)C2=O)cc1 | – | 57% | 27% | 86% | 60% | – | – | – | – | – | – | – | – | – | – | – |
| CC(C)(C)c1ccc(/C(O)=C2\C(=O)CN(C(C)(C)C)C2=O)cc1 | – | 18% | 4% | 79% | 64% | – | – | – | – | – | – | – | – | – | – | – |
| CC(C)c1ccc(/C(O)=C2\C(=O)CN(C(C)(C)C)C2=O)cc1 | – | 18% | 10% | 83% | 75% | – | – | – | – | – | – | – | – | – | – | – |
| CCCCCc1ccc(/C(O)=C2\C(=O)CN(C3CC3)C2=O)cc1 | – | 23% | 5% | 57% | 0% | – | – | – | – | – | – | – | – | – | – | – |
| O=C1CN(C2CC2)C(=O)/C1=C(\O)c1cccc(Oc2ccccc2)c1 | 0% | 66% | 58% | 80% | 28% | – | – | – | – | 15% | 0% | 0% | 9% | 3% | 10% | 0% |
| COc1ccc(/C(O)=C2\C(=O)CN(C3CC3)C2=O)c(OC)c1 | – | 79% | 78% | 77% | 16% | – | – | – | – | – | – | – | – | – | – | – |
| Cc1cc(C)cc(/C(O)=C2\C(=O)CN(C(C)C)C2=O)c1 | – | 42% | 22% | 81% | 3% | – | – | – | – | – | – | – | – | – | – | – |

| SMILES | inhibition at 1500 g/ha [1] | inhibition at 100 µg/mL [2] | inhibition at 10 µg/mL [3] | inhibition at 100 µg/mL [4] | inhibition at 10 µg/mL [5] | inhibition at 375 g/ha [6] | inhibition at 750 g/ha [7] | inhibition at 375 g/ha [8] | inhibition at 750 g/ha [9] | inhibition at 1500 g/ha [10] | inhibition at 1500 g/ha [11] | inhibition at 1500 g/ha [12] | inhibition at 1500 g/ha [13] | inhibition at 1500 g/ha [14] | inhibition at 1500 g/ha [15] | inhibition at 1500 g/ha [16] |
| --- | --- | --- | --- | --- | --- | --- | --- | --- | --- | --- | --- | --- | --- | --- | --- | --- |
| Cc1cc(C)cc(/C(O)=C2\C(=O)CN(C(C)(C)C)C2=O)c1 | – | 40% | 1% | 82% | 41% | – | – | – | – | – | – | – | – | – | – | – |
| COc1ccc(/C(O)=C2\C(=O)CN(C(C)(C)C)C2=O)cc1OC | – | 59% | 0% | 70% | 58% | – | – | – | – | – | – | – | – | – | – | – |
| COc1ccc(/C(O)=C2\C(=O)CN(C3CC3)C2=O)cc1OC | 0% | 65% | 0% | 72% | 69% | – | – | – | – | 3% | 0% | 0% | 0% | 0% | 0% | 11% |
| Cc1cc(C)cc(/C(O)=C2\C(=O)CN(C3CC3)C2=O)c1 | – | 29% | 0% | 86% | 70% | – | – | – | – | – | – | – | – | – | – | – |
| COc1cc(/C(O)=C2\C(=O)CN(C3CC3)C2=O)cc(OC)c1OC | – | 26% | 4% | 60% | 45% | – | – | – | – | – | – | – | – | – | – | – |
| CCCc1ccc(/C(O)=C2\C(=O)CN(C3CC3)C2=O)cc1 | – | 41% | 8% | 75% | 0% | – | – | – | – | – | – | – | – | – | – | – |
| COCCOCOc1cccc(/C(O)=C2\C(=O)CN(C3CC3)C2=O)c1 | – | 33% | 4% | 35% | 0% | – | – | – | – | – | – | – | – | – | – | – |
| COCCOCOc1ccc(/C(O)=C2\C(=O)CN(C3CC3)C2=O)cc1 | – | 12% | 0% | 51% | 19% | – | – | – | – | – | – | – | – | – | – | – |
| COc1ccc(/C(O)=C2\C(=O)CN(C(C)C)C2=O)cc1OC | – | 76% | 68% | 34% | 24% | – | – | – | – | – | – | – | – | – | – | – |
| CC(C)c1ccc(/C(O)=C2\C(=O)CN(C(C)C)C2=O)cc1 | – | 39% | 0% | 74% | 0% | – | – | – | – | – | – | – | – | – | – | – |
| COc1cc(/C(O)=C2\C(=O)CN(C(C)C)C2=O)cc(OC)c1OC | – | 0% | 0% | 69% | 61% | – | – | – | – | – | – | – | – | – | – | – |
| COc1cc(OC)c(/C(O)=C2\C(=O)CN(C(C)C)C2=O)cc1OC | – | 64% | 0% | 62% | 60% | – | – | – | – | – | – | – | – | – | – | – |
| COCCOCOc1ccccc1/C(O)=C1\C(=O)CN(C(C)C)C1=O | – | 52% | 17% | 28% | 7% | – | – | – | – | – | – | – | – | – | – | – |
| COCCOCOc1cccc(/C(O)=C2\C(=O)CN(C(C)C)C2=O)c1 | – | 74% | 8% | 10% | 0% | – | – | – | – | – | – | – | – | – | – | – |
| COCCOCOc1ccc(/C(O)=C2\C(=O)CN(C(C)C)C2=O)cc1 | – | 21% | 0% | 51% | 19% | – | – | – | – | – | – | – | – | – | – | – |

Reference: ChEMBL document CHEMBL3045615, “Synthesis and herbicidal evaluation of novel 3-[(alpha-hydroxy-substituted)benzylidene]pyrrolidine-2,4-diones” (J Agric Food Chem, 2005)
